Source: PubChem
AHR act: AHR activators, primary screen, cell-based, luminescence, luciferase reporter, human | Aryl hydrocarbon receptor (Homo sapiens), P35869 | AHR-responsive luciferase reporter cells | activation, % at 5 µM | hit rate 2.5% among 320,000; in the data active means activation above about 47%;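 further: 0% = vehicle wells and 100% = reference agonist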
TAG inh: inhibitors of triacylglycerol accumulation, primary screen, cell-based, uHTS, fluorescence, H9c2; H9c2 cells, Nile Red lipid (TAG) fluorescence; cells loaded with 200 µM oleic acid; hit rate 0.66% among 230,000; AID 651582, 2012; inhibition, % at 12.5 µM;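 active means pattern-corrected inhibition of lipid staining of at least 50% with the nuclear-stain viability signal not falling by more than 50%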;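 further: 0% = DMSO wells and 100% = triacsin C control wells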
Efflux pump mplx: inhibitors of Candida efflux pumps in yeast, primary screen, S. cerevisiae, Nile Red, multiplex. S. cerevisiae Candida pump triplex. inhibition, % at 10 µM. hit rate 0.44% among 330,000;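 active means plate passing quality check with inhibition over a set limit, or well fluorescence over plate mean plus 4 SD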;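 further: Nile Red retained in pooled yeast measured as flow cytometry median fluorescence; 0% = buffer negative control and 100% = Enniatin B positive control; higher means more Nile Red kept so more efflux inhibition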
TbMetRS inhib: T. brucei MetRS inhibitors, primary screen, biochemical, luminescence; methionyl-tRNA synthetase (Trypanosoma brucei brucei); purified T. brucei MetRS, ATP depletion, Kinase-Glo luminescence; inhibition, % at 11.9 µM; hit rate 0.4% among 360,000;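 active means inhibition above a per-plate cutoff of the control wells' mean inhibition plus 3 SD, cut at about 5.5% in these data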;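 further: 0% = DMSO wells median and 100% = median of wells with control inhibitor compound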
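Test system: purified T. brucei MetRS enzyme. Also added: ATP, methionine and E. coli bulk tRNA substrates. Compound: 11.9 µM single point. Schedule: 15 min enzyme-compound preincubation, 2 h reaction, 10 min detection, 25 °C. Signal: luciferase luminescence of residual ATP, Kinase-Glo. Evaluation: percent inhibition versus plate control medians. Controls: DMSO wells, low control.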
SMARCA2 act: SMARCA2 (BRM) function activators, primary screen, cell-based, luminescence, high throughput. hit rate 1% among 370,000. MG213 cells, MMTV-luciferase reporter, dexamethasone, overnight. activation, % at 9.1 µM; in the data active means activation above about 7.8%;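 further: 0% = vehicle wells and 100% = reference activator wells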
TbMetRS confirm: T. brucei MetRS inhibitors, confirmation, biochemical, luminescence; shares compounds with TbMetRS inhib; hit rate 93% among 1,400; AID 624412, 2012; inhibition, % at 11.9 µM; T. brucei MetRS enzyme, luminescence (ATP depletion); in the data active means inhibition above about 7%
Jurkat cytotox: Jurkat T cell cytotoxicity, cytotoxicity control for T. brucei MetRS inhibitor project, luminescence, high throughput | shares compounds with TbMetRS inhib | Jurkat cells viability, ATP luminescence | inhibition, % at 8.3 µM | hit rate 12% among 1,400; in the data active means inhibition above about 15%;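 further: 0% = vehicle and 100% = reference inhibitor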
TbMetRS FP orth: T. brucei MetRS inhibitors, orthogonal assay for T. brucei MetRS inhibitor project, biochemical, fluorescence polarization. shares compounds with TbMetRS inhib. purified T. brucei MetRS. inhibition, % at 11.9 µM. hit rate 44% among 1,400. AID 651607, 2012; in the data active means inhibition above about 17%;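 further: 0% = vehicle wells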
* marks the source's active call; other numbers are inactive results; · = no result given. In the library only some 4.1% were active in any assay of this set; here they are far more common.

SMILES	AHR act	TAG inh	Efflux pump mplx	TbMetRS inhib	SMARCA2 act	TbMetRS confirm	Jurkat cytotox	TbMetRS FP orth
O=C(N[C@H](C(=O)N1CCC[C@H]1C(=O)NC1CCCC1)C1CCCCC1)C1CC1	·	·	·	·	0	·	·	·
Fc1cccc(NCc2cn3ccccc3n2)c1	16	-10	0	-1	4	·	·	·
O=C(CCC(=O)Nc1cccc([N+](=O)[O-])c1)N/N=C/c1cccs1	·	14	0	44*	1	69*	7	48*
O=C(NCc1cc(Br)cc(Br)c1OC(=O)c1ccccc1[N+](=O)[O-])c1ccccc1	0	·	0	23*	-4	28*	14	20*
CC(=O)c1cccc(NC(=O)c2ccc3c(c2)CCCC3)c1	4	·	0	-1	5	·	·	·
Nc1ccc(C(=O)OCc2nc3c(ccc4ccccc43)[nH]2)cc1	10	10	0	7.1*	-1	10*	20*	11
O=C(Cc1ccc(Cl)c(Cl)c1)Nc1cccc(S(=O)(=O)N2CCOCC2)c1	3	-9	0	59*	-4	76*	0	65*
CC(C)[C@H](NS(=O)(=O)c1ccc2c(c1)OCCO2)C(=O)OCC(=O)Nc1ccccc1Cl	-2	·	0	0	-4	·	·	·
Cc1ccc(C(=O)C2CCN(CC(=O)NCc3cccs3)CC2)cc1	·	·	·	·	-5	·	·	·
COc1ccc(CN(CCN2CCOCC2)C(=O)c2cccc(F)c2)cc1OC	·	·	·	·	-1	·	·	·
Cc1ccc2c(c1)C(CS(=O)(=O)NCc1ccc(F)cc1)NC2 (stereo not drawn)	·	·	·	·	5	·	·	·
COC(=O)[C@]12C[C@H](CC(=O)NCc3cccs3)C(=O)N(CCc3ccc(OC)c(OC)c3)C1=C[C@H](C(C)(C)C)O[C@@H]2C	·	·	·	·	1	·	·	·
C=CCN1C(=O)[C@H](CC(=O)N2CCC(c3ccccc3)CC2)[C@@]2(C(=O)OCC)CCCC=C12	·	·	·	·	-4	·	·	·
O=C(c1ccccc1)c1nn(-c2ccccc2)c2nnc(Cc3ccccc3)c(=O)n12	-1	·	0	6.5*	-1	16*	15*	6
CN(CCc1nc2ccc(Cl)cc2[nH]1)Cc1nc(CC2CC2)no1	5	-1	0	42*	-4	62*	-1	28*
COc1ccc(OCC(=O)Nc2cccc(-c3nc4ccccc4[nH]3)c2)cc1	31	·	0	7.1*	1	12*	4	31*
O=C(CSc1ccc(-c2nc3ccccc3[nH]2)cn1)Nc1ccc(S(=O)(=O)N2CCCC2)cc1	4	·	0	30*	6	33*	8	31*
O=C(c1cccs1)n1ccc2ccc(-c3ccc4ccn(Cc5ccccc5)c4c3)cc21	·	·	·	·	-3	·	·	·
O=S(=O)(c1ccc(C(F)(F)F)cc1)N1CCCc2nc(-c3ccc(F)cc3)ccc21	·	·	·	·	-2	·	·	·
O=C(CSc1ccc2ccccc2c1)Nc1nc2ccccc2[nH]1	10	·	0	21*	5	29*	4	11
CCCn1c(=O)c(C(=O)NCCc2ccccc2)c(O)c2ccccc21	2	·	0	0	1	·	·	·
CN1C(=O)C[C@@](C#N)(C(=O)NCc2ccccc2)[C@H]1c1ccccc1	·	·	·	·	-1	·	·	·
Cc1ccc2[nH]c3c(c2c1)CCc1cn[nH]c1-3	53*	·	0	22*	-4	12*	2	47*
